Lung fibro prol = antiproliferative effect on LL 47 fibroblasts – human, LL 47 cells, CellTiter-Glo luminescence, primary screen; LL 47 human lung fibroblast viability, ATP luminescence; active compounds read low; viability, % at 10 µM; 1.1% of 85,000 active;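 active means viability at or below 50% in the single dose screen; inactive means viability above 50%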;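 further: compound exposure lasted 72 h before the ATP readout; 100% = median luminescence of untreated cell-only wells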
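Material: human LL 47 lung fibroblast cells; quantity: 1,150 cells/well; medium: IMEM plus 15% FBS; doses: 0.1% DMSO in all compound wells; timing: overnight attachment after seeding, then 72 h compound exposure at 37 °C; detection: CellTiter-Glo luminescence; measure: % viability of median cell-only signal; controls: cell-only wells, no compound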
H69AR growth 86K = proliferation blockers of H69AR lung cancer cells, primary screen, cell-based, human, 86K library; 6% of 85,000 active; AID 598, 2007; viability, % at 10 µM; H69AR lung tumor viability, ATP luminescence, 72 h; active compounds read low;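 active means viability at or below 40%; inactive means viability above 40%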;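 further: multidrug resistant small cell line overexpressing MRP-1 efflux transporter; 100% = mean luminescence of untreated control wells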
HCT116 bCat-KO = primary screen for growth suppressors in beta-catenin knockout HCT116 cells (colon tumor, human). HCT116 beta-catenin knockout viability, CellTiter-Glo, 60 h; active compounds read low. 1.5% of 140,000 active. viability, % at 10 µM;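 active means viability at or under a set limit, the compound median less 4 SD, cut at about 6% in these data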;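 further: 0% = Hyamine 1622 control at 20 µM and 100% = untreated cell control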
HUVEC prolif 384 = inhibitors of HUVEC proliferation, primary screen, cell-based, 384-well; CellTiter-Glo luminescence, 72 h; active compounds read low; viability, % at 10 µM (by protocol); 1.1% of 86,000 active; AID 648, 2007;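 active means viability at or below 30%; inactive means viability above 30%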;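 further: 100% = median luminescence of DMSO-only cell control wells on each plate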
HCT116 PTEN-null = growth suppression of PTEN-null HCT116, primary screen, cell-based, CellTiter-Glo | 1.2% of 140,000 active | HCT116 PTEN-null viability, 60 h; active compounds read low | viability, % at 10 µM;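 active means viability at or below a set limit, 4 SD under the median of all tested compounds, cut at about 3.7% in these data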;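 further: PTEN knockout HCT116 line with beta catenin targeted HCT116 as companion control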
Starred values were filed as active, the others as inactive; . = no result shown. The entries come from a sample that favours hits as a whole.

SMILES	Lung fibro prol	H69AR growth 86K	HCT116 bCat-KO	HUVEC prolif 384	HCT116 PTEN-null
CCCc1nc(SCC(=O)Nc2cc(C)on2)c2ccccc2n1	84	32*	80	84	73
CC(/C=N\Nc1nnc2c(n1)[nH]c1c(C)cccc12)=C\c1ccco1	.	.	2.1*	.	2.4*
CC(=O)Nc1nnc(-c2ccc3c(c2)CCCC3)o1	95	76	87	100	110
CNC(=S)N1C2CCC1CC(NC(=O)NC13CC4CC(CC(C4)C1)C3)C2 (centres undefined)	.	.	102	.	95
Cc1ccc2nc(N/N=C\c3ccc([N+](=O)[O-])o3)nc(-c3ccccc3)c2c1	90	13*	2.1*	51	3.0*
O=C1CCCCCN1Sc1ccccc1	79	3.0*	22	69	10
Cc1ccc2nc(/C(C#N)=C/c3cn[nH]c3-c3ccc(F)cc3)[nH]c2c1	87	14*	1.5*	59	1.2*
CCOc1ccc(-c2nnn(CC(=O)Nc3cc(OC)ccc3OC)n2)cc1OCC	94	97	108	62	94
CC(C)OC(=O)c1cccc(NC(=O)c2ccccc2)c1	101	30*	79	85	88
Cc1nc(Cl)sc1C(=O)Nc1ccc(Cl)cc1	.	.	97	.	92
Cc1cc(Cl)c(S(=O)(=O)N2CCN(c3cccc(C)c3C)CC2)cc1OCC(N)=O	90	38*	58	88	68
CN1C(=O)c2ccc(NC(=S)NC(=O)C(C)(C)C)cc2C1=O	.	.	95	.	93
Cc1ccccc1/C(N)=N/OC(=O)/C=C/c1ccccc1	83	8.9*	84	93	87
Cc1nn(-c2ccccc2)c(C)c1C(=O)OCC(=O)NC12CC3CC(CC(C3)C1)C2	99	29*	60	91	71
N#C/C(=C(\O)Cc1ccccc1)c1nc2ccccc2[nH]1	95	15*	7	72	7
CCCCNC(=O)C1CC(=O)N(c2ccc(OC)cc2)C1c1ccc(OC)cc1 (centres undefined)	101	90	84	90	86
C#CCSc1nnc(-c2cccc3ccccc23)o1	65	21*	.	64	.
O=C(/C=C/c1ccccc1)c1ccc(NC2=NCCCS2)cc1	.	.	9	.	10
CCn1ncc(C2=NOC(C(=O)NCc3ccc(Cl)cc3)C2)c1C (centres undefined)	67	37*	17	56	18
CCOc1ccc(C(=O)NCCn2cc(SCC(=O)Nc3cc(C)on3)c3ccccc32)cc1	97	33*	81	84	81
Clc1ccc(OCc2nc(-c3ccccn3)n[nH]2)cc1	82	2.2*	52	58	38
N#CCCn1cc(/C=N/O)c(-c2ccc(Cl)cc2)n1	93	95	86	101	89
CCOC(=O)c1ccc(CC(=O)c2ccc(O)cc2O)o1	97	87	103	110	109
CN(C)c1ccc(/C=C/C(=O)c2ccccc2)cc1[N+](=O)[O-]	.	.	1.8*	.	1.4*
Cc1nc(-c2ccc3c(c2)OCO3)cs1	98	90	102	96	98
SMILES	Lung fibro prol	H69AR growth 86K	HCT116 bCat-KO	HUVEC prolif 384	HCT116 PTEN-null
COc1ccc(Cn2c(CCC(=O)Nc3ccc(C)c(C)c3)nc3cccnc32)cc1	105	37*	104	84	88
CNC(=S)N(Cc1ccc2c(c1)OCO2)C1CC(=O)N(c2ccccc2)C1=O (centres undefined)	.	.	97	.	91
CC1=C(C(=O)Nc2ccccc2)C(c2ccc(C)o2)N2C(=O)CSC2=N1 (centres undefined)	96	102	84	100	77
O=C(Cc1ccccc1)Nc1ccc(NC(=O)c2cccs2)c(Cl)c1	.	.	105	.	102
Cn1cc(SCC(=O)Nc2nc3ccccc3s2)c2ccccc21	97	71	85	10*	76
Cc1sc2nc(COC(=O)CNC(=O)c3ccc(C(C)(C)C)cc3)[nH]c(=O)c2c1C	.	.	99	.	97
O=C(c1cc2c(s1)CCCC2)N1CCN(Cc2ccc3c(c2)OCO3)CC1	98	89	73	82	79
CN(C)CCCN(C(=O)c1ccc2c(c1)CCCC2)c1nc2ccc(F)cc2s1	.	.	8	.	2.7*
CC(C)(C)CC(C)(C)c1ccc(O)c(CN2CCN(CCC#N)CC2)c1	94	5.8*	62	97	67
CN(C)c1ccc(O)c2c1CC1CC3[C@@H](N(C)C)C(=O)C(C(N)=O)=C(O)[C@]3(O)C(=O)C1=C2O (some centres undefined)	84	35*	71	93	66
CCCN(CCC)C(=O)Cn1c(=O)n(CCCCCC(=O)Nc2ccccc2)c(=O)c2sccc21	.	.	99	.	94
COc1cc2nc(NCC3CCCO3)n3nc(-c4cccnc4)nc3c2cc1OC (centres undefined)	87	21*	83	71	88
O=C(/C(=C\c1ccccc1)c1nc2ccccc2[nH]1)c1ccc(Cl)cc1	.	.	2.2*	.	1.9*
COCCn1cnc2c(c1=O)c1nc3ccccc3nc1n2/N=C/c1cccc(OC)c1OC	96	39*	.	67	.
Cc1nn(Cc2cccc(C(=O)N3CCCC(C)C3)c2)c(C)c1[N+](=O)[O-] (centres undefined)	.	.	79	.	79
CCOc1ccc(-c2n[nH]c(C)c2-c2ccccc2OC)c(O)c1	85	6.7*	28	58	25
C/C(=N\NC(=O)C(=O)Nc1cccc(Cl)c1C)c1ccncc1	.	.	103	.	96
CCCCCCN1CC(C(=O)OCC)C(=O)C1=O (centres undefined)	.	.	89	.	90
COC(=O)c1ccc(NC(=O)C(=O)N2CCN(C(=S)Nc3ccc(C)cc3)CC2)cc1	.	.	91	.	97
COc1ccc(-c2[nH]c3ccccc3c2SCCNC(=O)c2ccccc2)cc1	.	.	60	.	56
O=C(Nc1cc2nn(-c3ccccc3)nc2cc1Cl)c1ccco1	97	42	1.7*	54	3.4*
CCC(CC)COC(=O)C(C#N)c1nc2ccccc2nc1N1CCN(CC)CC1 (centres undefined)	97	79	41	3.2*	43
CCCCN(C(=O)CSc1nnc(-c2ccccc2OC)n1C)c1c(N)n(Cc2ccccc2)c(=O)[nH]c1=O	.	.	93	.	96
O=c1cc(C(Cl)(Cl)Cl)oc2c1ccc1ccccc12	.	.	2.5*	.	2.6*
CCOc1ccc2[nH]c(=O)c(CN(Cc3cccs3)C(CC)c3nnnn3C(C)(C)CC)cc2c1 (centres undefined)	62	4.9*	30	56	18
O=C(O)CCC(=O)NNc1ccccc1[N+](=O)[O-]	.	.	83	.	99
COc1ccc2[nH]c3c(N4CCN(Cc5ccc6c(c5)OCO6)CC4)ncnc3c2c1	90	49	11	54	8
O=C(Nc1ccc(F)cc1)c1sc(Cl)nc1-c1ccccc1	.	.	103	.	95
CC(C)N(C(=O)CSc1nn2c(=O)c(C(C)(C)C)nnc2s1)c1ccccc1	.	14*	73	66	68

Compound activity: PubChem, SRMLSC
